Measurements taken from paper PMC4300256 (Aquatic toxicology (Amsterdam, Netherlands), 2014).
Where two headings read alike, the source gives them in different places.

What was measured:
RyR1 [1] = molecular target: T1, RyR1 (Fundulus heteroclitus, UniProt A0A3Q2R0L4); experiment: Ca^2+ induced [^3H]Ry binding; assay type: biochemical; details: NBH and SC killifish; 10 nM [^3H]Ry
Method in brief: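 Skeletal muscle microsomes (≥4 fish pooled per population), 100 µg ml−1, with 10 nM [3H]Ry in 250 KCl/15 NaCl/20 HEPES mM buffer (pH 7.1), 25°C, 16 h. Free Ca2+ 0.25–10,000 µM set with CaCl2/EGTA. Nonspecific binding: 1000-fold unlabeled ryanodine plus 200 µM EGTA. GF/B filtration, scintillation counting. Bell-shaped curve fit. 2–4 biological replicates, each run in triplicate or quadruplicate.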

RyR1 [2] = molecular target: T1, RyR1; experiment: PCB 95 induced [^3H]Ry binding; assay type: biochemical; details: for maximum response achieved, [^3H]Ry binding: 8 nM [^3H]Ry, 50 µM CaCl2; for EC50: read-out: half-maximal effect concentration (EC50)
Method in brief: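 Pooled skeletal muscle microsomes, 40 µg ml−1, were incubated with 8 nM [3H]Ry and 50 µM CaCl2 in RyR buffer (pH 7.1) at 25°C for 16 h. Test compound 0.01–20 µM in 0.5% DMSO; solvent control was 0.5% DMSO. After filtration and scintillation counting, specific binding was taken as a percent of the DMSO control and fitted by sigmoidal dose-response. 2–4 biological replicates, each in triplicate or quadruplicate.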

RyR1 [3] = molecular target: T1, RyR1; assay type: binding; details: two-site model, estimate ± SE

T1 sequence (A0A3Q2R0L4 1-4852): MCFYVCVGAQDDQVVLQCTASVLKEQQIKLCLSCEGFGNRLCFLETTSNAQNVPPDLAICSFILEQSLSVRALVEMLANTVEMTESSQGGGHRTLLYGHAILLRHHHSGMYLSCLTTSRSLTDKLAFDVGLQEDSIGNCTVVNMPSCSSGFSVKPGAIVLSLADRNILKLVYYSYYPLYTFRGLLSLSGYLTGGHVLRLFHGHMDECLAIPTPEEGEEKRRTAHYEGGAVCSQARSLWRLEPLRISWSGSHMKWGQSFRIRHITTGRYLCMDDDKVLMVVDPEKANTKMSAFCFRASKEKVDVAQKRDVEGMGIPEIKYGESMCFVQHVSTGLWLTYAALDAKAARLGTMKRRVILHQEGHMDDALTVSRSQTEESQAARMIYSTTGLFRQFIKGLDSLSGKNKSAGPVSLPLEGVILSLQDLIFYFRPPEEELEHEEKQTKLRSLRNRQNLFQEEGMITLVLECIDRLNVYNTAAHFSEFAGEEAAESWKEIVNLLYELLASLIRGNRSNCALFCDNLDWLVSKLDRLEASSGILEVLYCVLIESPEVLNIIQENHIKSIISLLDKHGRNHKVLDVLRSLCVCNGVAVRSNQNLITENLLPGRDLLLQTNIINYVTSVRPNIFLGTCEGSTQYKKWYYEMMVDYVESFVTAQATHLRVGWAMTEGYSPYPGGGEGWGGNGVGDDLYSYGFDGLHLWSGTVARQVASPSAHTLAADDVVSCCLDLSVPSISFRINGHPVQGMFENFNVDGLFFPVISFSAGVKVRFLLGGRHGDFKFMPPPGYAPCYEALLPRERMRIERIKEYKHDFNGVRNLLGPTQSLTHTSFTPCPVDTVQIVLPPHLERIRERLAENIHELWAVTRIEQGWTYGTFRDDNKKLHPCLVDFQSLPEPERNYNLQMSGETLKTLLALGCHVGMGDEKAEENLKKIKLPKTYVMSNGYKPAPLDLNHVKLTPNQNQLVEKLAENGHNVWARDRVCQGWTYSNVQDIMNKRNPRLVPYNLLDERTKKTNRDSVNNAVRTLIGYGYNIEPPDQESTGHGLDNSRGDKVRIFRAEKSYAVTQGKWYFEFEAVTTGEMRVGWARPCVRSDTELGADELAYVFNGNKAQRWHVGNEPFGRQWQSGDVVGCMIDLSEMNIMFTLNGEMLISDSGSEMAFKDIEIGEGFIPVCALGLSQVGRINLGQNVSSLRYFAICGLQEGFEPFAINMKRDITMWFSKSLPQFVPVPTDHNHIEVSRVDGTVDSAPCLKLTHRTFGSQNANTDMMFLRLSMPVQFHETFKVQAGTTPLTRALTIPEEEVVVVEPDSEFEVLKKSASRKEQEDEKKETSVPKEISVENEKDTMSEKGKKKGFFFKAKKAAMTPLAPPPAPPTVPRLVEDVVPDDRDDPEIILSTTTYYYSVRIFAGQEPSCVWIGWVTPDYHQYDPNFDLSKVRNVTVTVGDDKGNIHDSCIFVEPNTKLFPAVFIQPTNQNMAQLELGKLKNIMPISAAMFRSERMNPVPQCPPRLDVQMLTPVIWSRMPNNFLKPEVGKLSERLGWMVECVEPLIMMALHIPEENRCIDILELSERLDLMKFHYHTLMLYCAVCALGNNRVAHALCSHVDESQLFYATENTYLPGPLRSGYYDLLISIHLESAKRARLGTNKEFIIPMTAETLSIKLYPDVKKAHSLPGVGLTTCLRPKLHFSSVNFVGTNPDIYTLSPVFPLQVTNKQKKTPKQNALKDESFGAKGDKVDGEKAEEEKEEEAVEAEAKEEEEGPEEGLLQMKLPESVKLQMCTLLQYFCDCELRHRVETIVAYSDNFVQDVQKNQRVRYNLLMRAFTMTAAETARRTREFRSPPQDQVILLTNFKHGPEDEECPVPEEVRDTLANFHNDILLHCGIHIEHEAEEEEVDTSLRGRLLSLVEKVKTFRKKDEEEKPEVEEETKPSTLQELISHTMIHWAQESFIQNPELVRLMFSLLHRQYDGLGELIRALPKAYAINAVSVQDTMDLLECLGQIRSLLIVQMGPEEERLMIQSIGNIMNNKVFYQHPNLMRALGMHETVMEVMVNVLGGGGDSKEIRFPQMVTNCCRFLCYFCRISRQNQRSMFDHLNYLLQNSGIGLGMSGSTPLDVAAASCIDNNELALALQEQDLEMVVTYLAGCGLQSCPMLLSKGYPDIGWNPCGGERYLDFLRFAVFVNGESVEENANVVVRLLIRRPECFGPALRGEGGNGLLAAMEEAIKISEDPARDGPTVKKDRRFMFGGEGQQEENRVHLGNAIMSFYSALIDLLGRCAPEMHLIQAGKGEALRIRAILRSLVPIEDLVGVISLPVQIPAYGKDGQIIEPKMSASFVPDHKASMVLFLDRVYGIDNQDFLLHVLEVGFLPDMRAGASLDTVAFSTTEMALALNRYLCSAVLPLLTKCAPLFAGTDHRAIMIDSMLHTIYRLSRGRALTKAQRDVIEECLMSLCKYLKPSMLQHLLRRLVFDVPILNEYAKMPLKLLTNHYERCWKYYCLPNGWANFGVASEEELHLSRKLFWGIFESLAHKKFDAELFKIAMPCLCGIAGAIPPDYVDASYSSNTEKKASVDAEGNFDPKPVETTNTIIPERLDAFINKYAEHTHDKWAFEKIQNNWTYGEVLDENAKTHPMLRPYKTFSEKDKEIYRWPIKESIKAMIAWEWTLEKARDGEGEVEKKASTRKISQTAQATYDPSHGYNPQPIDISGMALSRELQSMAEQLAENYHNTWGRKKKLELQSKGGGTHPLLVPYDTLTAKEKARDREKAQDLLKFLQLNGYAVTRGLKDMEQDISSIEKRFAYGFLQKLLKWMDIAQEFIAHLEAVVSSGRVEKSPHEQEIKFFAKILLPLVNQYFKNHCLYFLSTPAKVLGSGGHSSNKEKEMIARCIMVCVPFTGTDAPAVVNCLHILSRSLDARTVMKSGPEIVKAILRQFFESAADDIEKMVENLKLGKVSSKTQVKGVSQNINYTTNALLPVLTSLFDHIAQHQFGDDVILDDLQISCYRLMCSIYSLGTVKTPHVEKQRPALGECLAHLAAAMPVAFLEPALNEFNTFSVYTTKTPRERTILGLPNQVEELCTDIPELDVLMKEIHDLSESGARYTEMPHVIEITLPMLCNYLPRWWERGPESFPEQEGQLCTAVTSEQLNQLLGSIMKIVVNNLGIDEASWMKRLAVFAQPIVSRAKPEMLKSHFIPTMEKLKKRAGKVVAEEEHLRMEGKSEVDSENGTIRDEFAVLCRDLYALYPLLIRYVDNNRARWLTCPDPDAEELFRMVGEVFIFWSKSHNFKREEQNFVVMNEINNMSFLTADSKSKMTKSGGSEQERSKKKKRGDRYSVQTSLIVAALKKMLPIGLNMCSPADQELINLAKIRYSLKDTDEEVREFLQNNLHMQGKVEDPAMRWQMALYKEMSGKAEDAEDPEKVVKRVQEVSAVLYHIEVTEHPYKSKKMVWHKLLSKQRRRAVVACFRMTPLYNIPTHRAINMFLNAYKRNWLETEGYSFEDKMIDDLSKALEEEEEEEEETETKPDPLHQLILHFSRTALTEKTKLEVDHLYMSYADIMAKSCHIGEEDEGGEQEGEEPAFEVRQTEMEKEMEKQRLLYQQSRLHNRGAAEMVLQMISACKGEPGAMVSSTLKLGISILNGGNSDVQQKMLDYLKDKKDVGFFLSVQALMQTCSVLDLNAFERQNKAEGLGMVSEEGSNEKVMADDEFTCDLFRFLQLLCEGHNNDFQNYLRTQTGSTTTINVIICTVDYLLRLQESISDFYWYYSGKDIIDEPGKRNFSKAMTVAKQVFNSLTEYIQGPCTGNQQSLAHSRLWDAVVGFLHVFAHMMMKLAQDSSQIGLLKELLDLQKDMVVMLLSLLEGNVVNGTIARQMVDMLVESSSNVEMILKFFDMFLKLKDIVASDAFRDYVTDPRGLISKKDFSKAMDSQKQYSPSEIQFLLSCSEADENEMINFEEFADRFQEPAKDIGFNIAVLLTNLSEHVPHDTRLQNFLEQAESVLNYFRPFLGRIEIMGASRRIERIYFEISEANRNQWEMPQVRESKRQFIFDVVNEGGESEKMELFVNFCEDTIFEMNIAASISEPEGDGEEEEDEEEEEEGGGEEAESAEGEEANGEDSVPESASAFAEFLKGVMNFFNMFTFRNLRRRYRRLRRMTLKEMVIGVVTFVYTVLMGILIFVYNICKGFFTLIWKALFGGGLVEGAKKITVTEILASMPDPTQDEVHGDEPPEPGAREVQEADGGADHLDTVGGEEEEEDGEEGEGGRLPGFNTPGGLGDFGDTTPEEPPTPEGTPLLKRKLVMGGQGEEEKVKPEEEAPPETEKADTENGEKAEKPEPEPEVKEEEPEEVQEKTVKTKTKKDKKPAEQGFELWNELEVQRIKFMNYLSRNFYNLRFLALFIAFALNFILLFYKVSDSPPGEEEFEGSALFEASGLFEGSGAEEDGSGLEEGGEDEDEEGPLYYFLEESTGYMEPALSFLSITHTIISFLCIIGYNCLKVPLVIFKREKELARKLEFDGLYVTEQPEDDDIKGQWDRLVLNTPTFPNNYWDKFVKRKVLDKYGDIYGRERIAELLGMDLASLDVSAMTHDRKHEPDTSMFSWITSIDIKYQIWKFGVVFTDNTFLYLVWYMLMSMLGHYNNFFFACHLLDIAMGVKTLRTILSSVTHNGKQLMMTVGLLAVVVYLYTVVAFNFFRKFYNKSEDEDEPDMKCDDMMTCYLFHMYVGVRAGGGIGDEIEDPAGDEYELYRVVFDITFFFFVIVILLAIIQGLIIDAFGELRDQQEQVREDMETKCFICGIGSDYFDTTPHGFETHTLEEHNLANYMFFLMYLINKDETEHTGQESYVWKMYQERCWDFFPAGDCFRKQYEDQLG

SMILES: [Ca+2] [Ca^2+]
- Ca^2+ levels leading to receptor activation (RyR1 [1]): below 250 µM
- Ca^2+ levels leading to receptor inactivation (RyR1 [1]): above 500 µM

SMILES: Clc1ccc(Cl)c(-c2c(Cl)ccc(Cl)c2Cl)c1 [PCB 95]
- EC10 (RyR1 [2]; NBH killifish skeletal muscle): 9.23 nM
- maximum response achieved, [^3H]Ry binding (RyR1 [2]; NBH killifish skeletal muscle): 301 % of the DMSO control
- EC10 (RyR1 [2]; SC killifish skeletal muscle): 4.11 nM
- maximum response achieved, [^3H]Ry binding (RyR1 [2]; SC killifish skeletal muscle): 248 % of the DMSO control
- EC50 (RyR1 [2]; NBH killifish skeletal muscle, 95% CI 77.7–119.1): 96.2 nM
- EC50 (RyR1 [2]; SC killifish skeletal muscle, 95% CI 36.6–84.6): 55.6 nM

SMILES: CC(C)[C@@]1(O)[C@@H](OC(=O)c2ccc[nH]2)[C@@]2(O)[C@@]3(C)C[C@]4(O)O[C@@]5([C@H](O)[C@@H](C)CC[C@]35O)[C@@]2(O)[C@@]14C [[^3H]Ry, ryanodine]
- High Affinity Bmax (RyR1 [3]; NBH killifish skeletal muscle): 1.63 ± 0.32 pmol/mg
- Low Affinity Bmax (RyR1 [3]; NBH killifish skeletal muscle): 6.69 ± 0.92 pmol/mg
- High Affinity Bmax (RyR1 [3]; SC killifish skeletal muscle): 1.47 ± 0.31 pmol/mg
- Low Affinity Bmax (RyR1 [3]; SC killifish skeletal muscle, 95% CI 0.81 to 5.05): 2.93 ± 1.07 pmol/mg
